Measurements reported in ChEMBL document CHEMBL3085685, “In vitro and in vivo antileishmanial and trypanocidal studies of new N-benzene- and N-naphthalenesulfonamide derivatives” (J Med Chem, 2013).
Activity calls are given as the source filed them. The rule behind the calls is not given here.

Tests used:
Trypanosoma cruzi [1] = test: Trypanocidal activity against extracellular epimastigote stage of Trypanosoma cruzi CL-B5 assessed as reduction of parasite load after 72 hrs by CPRG-based colorimetric analysis
Leishmania amazonensis [2] = test: Leishmanicidal activity against intracellular amastigote stage of Leishmania amazonensis MHOM/Br/79/Maria infected in mouse J774 cells assessed as reduction of parasite load after 48 hrs by resazurin dye-based fluorometric analysis; type: functional, organism-based; settings: Leishmania amazonensis, MHOM/Br/79/Maria, J774, 48 h; read-out: IC50
Outline: (§1)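 J774 macrophages (5 × 10^4/well) infected with stationary promastigotes at 1:10, 24 h at 33 °C then 24 h at 37 °C, 5% CO2, and washed free of promastigotes. Then 2-fold serial dilutions in triplicate for 48 h at 37 °C. Cells lysed with RPMI with 0.048% HEPES and 0.006% SDS, transformed in Schneider's 3 days at 26 °C, resazurin 3 h, fluorescence 535/590 nm.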

Leishmania amazonensis [3] = test: Leishmanicidal activity against extracellular promastigote stage of Leishmania amazonensis MHOM/Br/79/Maria assessed as reduction of parasite load after 48 hrs by resazurin dye-based fluorometric analysis; type: functional, organism-based; settings: Leishmania amazonensis, MHOM/Br/79/Maria, 48 h; read-out: IC50
Outline: (§2)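 Log-phase promastigotes cultured in Schneider's medium with 20% heat-inactivated FBS at 26 °C, 2.5 × 10^5 per well. DMSO-dissolved compounds added as 2-fold serial dilutions, final DMSO ≤0.2% (v/v), 48 h at 26 °C. Growth read by 2.5 mM resazurin stock, fluorescence 535/590 nm. Triplicate; IC50 by probit analysis.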

Leishmania infantum [4] = test: Leishmanicidal activity against promastigote stage of Leishmania infantum MCAN/ES/96/BCN150 infected in BALB/c mouse assessed as reduction of parasite burden in spleen at 5 mg/kg, ip qd administered for 5 days measured after 7 days by limiting dilution assay relative to untreated control; type: functional
Outline: (§3)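 BALB/c mice infected intracardially under pentobarbital anaesthesia with 10^7 stationary L. infantum BCN150 promastigotes. From day 21 post-infection, dosed ip once daily for 5 days in 0.1 mL propylene glycol, with an untreated control group. Killed 7 days later; spleen and liver burdens by limiting dilution and expressed as % reduction versus controls.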

Leishmania infantum [5] = test: Leishmanicidal activity against intracellular amastigote stage of Leishmania infantum MCAN/ES/96/BCN150 infected in mouse J774 cells assessed as reduction of parasite load after 48 hrs by resazurin dye-based fluorometric analysis; type: functional, organism-based; settings: Leishmania infantum, MCAN/ES/96/BCN150, J774, 48 h; read-out: IC50
Outline: as §1

[6] = Cytotoxicity against mouse NCTC-929 cells assessed as reduction of cell viability after 24 hrs by resazurin dye-based […]
Outline: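 NCTC clone 929 fibroblasts in DMEM with 10% FBS and 2 mM L-glutamine, plated at 3 × 10^4 cells/well and grown overnight at 37 °C, 5% CO2. Compounds in fresh medium for 24 h, then 2 mM resazurin solution added for 3 h. Absorbance read at 570 and 595 nm; CC50 taken as 50% viability loss versus untreated cells, by probit analysis.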

Trypanosoma cruzi [7] = test: Trypanocidal activity against bloodstream trypomastigote stage of Trypanosoma cruzi Y infected in BALB/c mouse assessed as reduction of parasitemia at 10 mg/kg/day, ip qd administered for 5 days measured on day 10 post-infection by microscopic analysis relative to control; type: functional; parameters: scale not given: the % may be the effect or the level left; settings: route intraperitoneal
Outline: (§4)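 Female BALB/c mice (20–24 g) infected ip with 10^4 Y-strain bloodstream trypomastigotes; only parasitemic animals used. Compounds dissolved in DMSO, freshly diluted in propylene glycol, given ip at 10 mg/kg/day for 5 days from 5 dpi, with an untreated group. Parasitemia counted by Pizzi–Brener in 5 μL tail blood at 5, 8, 10 dpi; mortality checked daily to 30 dpi.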

[8] = Cytotoxicity against mouse J774 cells assessed as reduction of cell viability after 24 hrs by resazurin dye-based fluorometric analysis
Outline: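 J774 macrophages in RPMI 1640 with 10% heat-inactivated FBS, seeded at 5 × 10^4 cells/well and attached 24 h at 37 °C, 5% CO2. Medium swapped for drug dilutions for 24 h. Then 2.5 mM resazurin stock added for 3 h, fluorescence read at 535 nm excitation / 590 nm emission. Triplicate; CC50 from probit analysis.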

Trypanosoma cruzi [9] = test: Trypanocidal activity against intracellular amastigote stage of Trypanosoma cruzi CL-B5 infected in mouse NCTC-929 cells assessed as reduction of parasite load after 7 days by CPRG-based colorimetric analysis
Leishmania guyanensis = test: Leishmanicidal activity against extracellular promastigote stage of Leishmania guyanensis 141/93 assessed as reduction of parasite load after 48 hrs by resazurin dye-based fluorometric analysis; type: functional, organism-based; settings: Leishmania guyanensis, 141/93, 48 h; read-out: IC50
Outline: as §2

[10] = Selectivity index, ratio of CC50 for mouse J774 cells to IC50 for extracellular promastigote stage of Leishmania guyanensis 141/93; type: functional
Leishmania infantum [11] = test: Leishmanicidal activity against extracellular promastigote stage of Leishmania infantum MCAN/ES/96/BCN150 assessed as reduction of parasite load after 48 hrs by resazurin dye-based fluorometric analysis; type: functional, organism-based; settings: Leishmania infantum, MCAN/ES/96/BCN150, 48 h; read-out: IC50
Outline: as §2

[12] = Selectivity index, ratio of CC50 for mouse J774 cells to IC50 for extracellular promastigote stage of Leishmania amazonensis MHOM/Br/79/Maria; type: functional
Trypanosoma cruzi [13] = test: Trypanocidal activity against bloodstream trypomastigote stage of Trypanosoma cruzi Y infected in BALB/c mouse assessed as reduction of survival rate at 10 mg/kg/day, ip qd administered for 5 days measured daily until day 30 post-infection; type: functional, organism-based
Outline: as §4

[14] = Selectivity index, ratio of CC50 for mouse NCTC-929 cells to IC50 for extracellular epimastigote stage of Trypanosoma cruzi CL-B5; type: functional
Leishmania infantum [15] = test: Leishmanicidal activity against promastigote stage of Leishmania infantum MCAN/ES/96/BCN150 infected in BALB/c mouse assessed as reduction of parasite burden in liver at 5 mg/kg, ip qd administered for 5 days measured after 7 days by limiting dilution assay relative to untreated control; type: functional
Outline: as §3

Leishmania braziliensis = test: Leishmanicidal activity against extracellular promastigote stage of Leishmania braziliensis 2903 assessed as reduction of parasite load after 48 hrs by resazurin dye-based fluorometric analysis; type: functional, organism-based; settings: Leishmania braziliensis, 2903, 48 h; read-out: IC50
Outline: as §2

Trypanosoma cruzi [16] = test: Trypanocidal activity against bloodstream trypomastigote stage of Trypanosoma cruzi Y infected in BALB/c mouse assessed as reduction of parasitemia at 10 mg/kg/day, ip qd administered for 3 days measured on day 8 post-infection by microscopic analysis relative to control; type: functional; parameters: scale not given: the % may be the effect or the level left; settings: route intraperitoneal
Outline: as §4

Leishmania infantum [17] = test: Binding affinity to beta-tubulin in promastigote stage of Leishmania infantum assessed as structure disorganization at IC50 after 48 hrs by confocal laser scanning microscopic analysis
Leishmania infantum [18] = test: Antileishmanial activity against promastigote stage of Leishmania infantum assessed as alteration in nuclear DNA at IC50 after 48 hrs by propidium iodide staining-based confocal laser scanning microscopic analysis; type: functional, organism-based
Leishmania infantum [19] = test: Antileishmanial activity against promastigote stage of Leishmania infantum assessed as alteration in kinetoplast DNA at IC50 after 48 hrs by propidium iodide staining-based confocal laser scanning microscopic analysis; type: functional, organism-based
Mus musculus [20] = test: Toxicity in BALB/c mouse infected with promastigote stage of Leishmania infantum MCAN/ES/96/BCN150 assessed as gross weight loss at 10 mg/kg, ip qd administered for 5 days; type: organism-based; parameters: dose 10 mg/kg, route intraperitoneal; settings: in vivo, 120 h
Outline: as §3

[21] = Selectivity index, ratio of CC50 for mouse J774 cells to IC50 for extracellular promastigote stage of Leishmania infantum MCAN/ES/96/BCN150; type: functional
Mus musculus [22] = test: Toxicity in BALB/c mouse infected with promastigote stage of Leishmania infantum MCAN/ES/96/BCN150 assessed as hair loss at 10 mg/kg, ip qd administered for 5 days; type: organism-based; parameters: dose 10 mg/kg, route intraperitoneal; settings: in vivo, 120 h
Outline: as §3

Leishmania infantum [23] = test: Leishmanicidal activity against promastigote stage of Leishmania infantum MCAN/ES/96/BCN150 infected in BALB/c mouse assessed as reduction of parasite burden in liver at 10 mg/kg, ip qd administered for 5 days measured after 7 days by limiting dilution assay relative to untreated control; type: functional; parameters: scale not given: the % may be the effect or the level left; settings: route intraperitoneal
Outline: as §3

Leishmania infantum [24] = test: Leishmanicidal activity against promastigote stage of Leishmania infantum MCAN/ES/96/BCN150 infected in BALB/c mouse assessed as reduction of parasite burden in spleen at 10 mg/kg, ip qd administered for 5 days measured after 7 days by limiting dilution assay relative to untreated control; type: functional; parameters: scale not given: the % may be the effect or the level left; settings: route intraperitoneal
Outline: as §3

[25] = Selectivity index, ratio of CC50 for mouse J774 cells to IC50 for extracellular promastigote stage of Leishmania braziliensis 2903; type: functional
Leishmania infantum [26] = test: Antileishmanial activity against promastigote stage of Leishmania infantum assessed as disappearance of kinetoplast DNA at IC50 after 48 hrs by propidium iodide staining-based confocal laser scanning microscopic analysis; type: functional, organism-based
Leishmania infantum [27] = test: Binding affinity to beta-tubulin in promastigote stage of Leishmania infantum assessed as structure disorganization at IC50 after 24 to 48 hrs by confocal laser scanning microscopic analysis
Mus musculus [28] = test: Toxicity in BALB/c mouse infected with promastigote stage of Leishmania infantum MCAN/ES/96/BCN150 assessed as appearance of hyperactivity with local skin irritation at 5 mg/kg, ip qd administered for 5 days; type: organism-based; parameters: dose 5 mg/kg, route intraperitoneal; settings: in vivo, 120 h
Outline: as §3

Leishmania infantum [29] = test: Antileishmanial activity against promastigote stage of Leishmania infantum assessed as induction of apoptosis at IC50 after 48 hrs by propidium iodide staining-based confocal laser scanning microscopic analysis; type: functional, organism-based

## O=S(=O)(Nc1cccc2cnccc12)c1cccc2ccccc12
Trypanosoma cruzi [1]; Trypanosoma cruzi, CL-B5, 72 h, read-out: IC50
  IC50: 97.6 µM
Leishmania amazonensis [2]
  IC50: 42.9 µM
Leishmania amazonensis [3]
  IC50: 24.5 µM
Leishmania infantum [4]
  Activity: inactive
Leishmania infantum [5]
  IC50: 23 µM
[6]
  CC50 at 24 h: 187 µM
Trypanosoma cruzi [7]
  Activity: 60%
[8]
  CC50 at 24 h: ≥ 300 µM
Trypanosoma cruzi [9]; Trypanosoma cruzi, CL-B5, NCTC-929, 168 h, read-out: IC50
  IC50: 141 µM
Leishmania guyanensis
  IC50: 15.8 µM
[10]
  Ratio CC50/IC50: > 16.2
Leishmania infantum [11]
  IC50: 20.3 µM
[12]
  Ratio CC50/IC50: >10.4
Trypanosoma cruzi [13]
  Activity: Active
[14]
  Ratio CC50/IC50: >1.9
Leishmania infantum [15]
  Activity: inactive
Leishmania braziliensis
  IC50: 23 µM
Trypanosoma cruzi [16]
  Activity: 72%

## O=S(=O)(Nc1ccc2[nH]ncc2c1)c1ccccc1
Leishmania infantum [17]
  Activity: Active
Trypanosoma cruzi [1]
  IC50: Not Active
Leishmania infantum [18]
  Activity: inactive
Leishmania infantum [19]
  Activity: inactive
Mus musculus [20]
  Activity: Non-toxic
Leishmania amazonensis [2]
  IC50: 30.8 µM
Leishmania amazonensis [3]
  IC50: 38.7 µM
[21]
  Ratio CC50/IC50: > 6.9
Leishmania infantum [4]; route intraperitoneal
  Activity: 55.5%
Leishmania infantum [5]
  IC50: 83.2 µM
Mus musculus [22]
  Activity: Non-toxic
[8]
  CC50 at 24 h: ≥ 300 µM
Leishmania infantum [23]
  Activity: 97.57%
Trypanosoma cruzi [9]; nctc-929
  IC50: Not Active
Leishmania guyanensis
  IC50: 47.9 µM
[10]
  Ratio CC50/IC50: >5.3
Leishmania infantum [24]
  Activity: 96.34%
Leishmania infantum [11]
  IC50: 37.3 µM
Leishmania infantum [15]; route intraperitoneal
  Activity: 78.9%
Leishmania braziliensis
  IC50: 40.3 µM

## Cc1cc2cc(NS(=O)(=O)c3ccccc3)ccc2[nH]1
Trypanosoma cruzi [1]
  IC50: Not Active
[25]
  Ratio CC50/IC50: >8.8
Leishmania amazonensis [2]
  IC50: 64.1 µM
Leishmania amazonensis [3]
  IC50: 15.4 µM
Leishmania infantum [4]
  Activity: inactive
Leishmania infantum [5]
  IC50: 47.3 µM
[8]
  CC50 at 24 h: ≥ 300 µM
Trypanosoma cruzi [9]; nctc-929
  IC50: Not Active
Leishmania guyanensis
  IC50: 20.9 µM
Leishmania infantum [11]
  IC50: 23.4 µM
[12]
  Ratio CC50/IC50: > 16.6
Leishmania infantum [15]
  Activity: inactive
Leishmania braziliensis
  IC50: 29 µM

## CC1CCCN(S(=O)(=O)c2cccc3ccccc23)C1 (stereo not drawn)
Trypanosoma cruzi [1]
  IC50: Not Active
Leishmania infantum [26]
  Activity: Active
Leishmania infantum [27]
  Activity: Active
Leishmania amazonensis [2]
  IC50: 18 µM
Leishmania amazonensis [3]
  IC50: 24.6 µM
[21]
  Ratio CC50/IC50: > 38.2
Leishmania infantum [4]; route intraperitoneal
  Activity: 80.17%
Leishmania infantum [5]
  IC50: 7.1 µM
[8]
  CC50 at 24 h: ≥ 300 µM
Trypanosoma cruzi [9]; nctc-929
  IC50: Not Active
Mus musculus [28]
  Activity: Toxic
Leishmania guyanensis
  IC50: 7.2 µM
Leishmania infantum [29]
  Activity: Active
Leishmania infantum [11]
  IC50: 6.7 µM
[12]
  Ratio CC50/IC50: >10.4
Leishmania infantum [15]
  Activity: inactive
Leishmania braziliensis
  IC50: 9.9 µM
